Columns and labels:
[1] = target: T1, Substance-K receptor (Rattus norvegicus) (UniProt P16610); test: Compound was evaluated for antagonism of contractile response of rat colon muscularis mucosae (RC) at tachykinin receptor 2; type: functional, tissue-based; conditions: Muscularis mucosa
T1 sequence (whole entry): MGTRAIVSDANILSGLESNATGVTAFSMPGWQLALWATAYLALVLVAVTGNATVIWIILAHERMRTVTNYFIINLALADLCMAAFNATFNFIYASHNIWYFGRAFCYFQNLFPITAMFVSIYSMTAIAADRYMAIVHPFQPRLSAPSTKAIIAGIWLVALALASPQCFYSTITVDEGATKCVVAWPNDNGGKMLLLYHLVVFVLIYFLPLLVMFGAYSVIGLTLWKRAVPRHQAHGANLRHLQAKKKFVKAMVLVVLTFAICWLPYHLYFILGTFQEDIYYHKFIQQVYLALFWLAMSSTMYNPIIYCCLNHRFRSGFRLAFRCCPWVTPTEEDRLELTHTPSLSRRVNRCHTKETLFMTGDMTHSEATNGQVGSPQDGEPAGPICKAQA
Procedure, shortened: (§1)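 Colon muscularis mucosae from male AHA rats (250–500 g), killed by concussion and exsanguination. Contraction to neurokinin A (NK-2). At least two control agonist curves, then a single antagonist concentration per tissue. Equiactive agonist concentration-ratio taken at half-maximal response. pK_B = log(CR−1) − log[antagonist]. Mean ± SE over four to eight preparations.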

[2] = target: Substance-P receptor (Cavia porcellus) (UniProt P30547); test: Compound was evaluated for antagonism of contractile response of guinea pig ileum longitudinal smooth muscle (GPI) at Tachykinin receptor 1; type: functional, tissue-based
Substance-P receptor (Cavia porcellus), sequence (P30547 whole entry): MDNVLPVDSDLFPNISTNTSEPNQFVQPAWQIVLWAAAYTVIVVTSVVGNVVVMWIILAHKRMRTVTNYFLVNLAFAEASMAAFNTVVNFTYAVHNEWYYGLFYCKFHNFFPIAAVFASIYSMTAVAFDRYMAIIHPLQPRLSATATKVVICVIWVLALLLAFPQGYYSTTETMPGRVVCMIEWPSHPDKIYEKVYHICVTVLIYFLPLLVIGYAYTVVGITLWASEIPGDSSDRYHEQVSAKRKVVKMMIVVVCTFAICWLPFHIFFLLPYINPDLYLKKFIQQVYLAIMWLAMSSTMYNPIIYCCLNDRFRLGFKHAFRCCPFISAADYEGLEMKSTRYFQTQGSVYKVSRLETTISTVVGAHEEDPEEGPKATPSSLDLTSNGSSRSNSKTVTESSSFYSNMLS
Procedure, shortened: (§2)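 Isolated longitudinal smooth muscle of ileum from male Dunkin-Hartley guinea-pigs (300–600 g), killed by concussion and exsanguination. Contraction to SP methyl ester (NK-1 agonist). At least two control agonist curves, then one antagonist concentration per preparation. Concentration-ratio read graphically at half-maximal response. pK_B = log(CR−1) − log[antagonist]. Mean ± SE over four to eight tissues.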

[3] = target: T1, Substance-K receptor (Rattus norvegicus); test: Compound was evaluated for antagonism of contractile response of rat colon muscularis mucosae (RC) at Tachykinin receptor 2; type: functional, tissue-based; conditions: Muscularis mucosa; procedure, shortened: as §1
[4] = target: Substance-P receptor (Cavia porcellus) (UniProt P30547); test: Compound was evaluated for antagonism of contractile response of guinea pig ileum longitudinal smooth muscle (GPI) at tachykinin receptor 1; type: functional, tissue-based; procedure, shortened: as §2
[5] = target: T2, Neuromedin-K receptor (Rattus norvegicus) (UniProt P16177); test: Compound was evaluated for antagonism of contractile response of rat portal vein at tachykinin receptor 3; type: functional
T2 sequence (whole entry): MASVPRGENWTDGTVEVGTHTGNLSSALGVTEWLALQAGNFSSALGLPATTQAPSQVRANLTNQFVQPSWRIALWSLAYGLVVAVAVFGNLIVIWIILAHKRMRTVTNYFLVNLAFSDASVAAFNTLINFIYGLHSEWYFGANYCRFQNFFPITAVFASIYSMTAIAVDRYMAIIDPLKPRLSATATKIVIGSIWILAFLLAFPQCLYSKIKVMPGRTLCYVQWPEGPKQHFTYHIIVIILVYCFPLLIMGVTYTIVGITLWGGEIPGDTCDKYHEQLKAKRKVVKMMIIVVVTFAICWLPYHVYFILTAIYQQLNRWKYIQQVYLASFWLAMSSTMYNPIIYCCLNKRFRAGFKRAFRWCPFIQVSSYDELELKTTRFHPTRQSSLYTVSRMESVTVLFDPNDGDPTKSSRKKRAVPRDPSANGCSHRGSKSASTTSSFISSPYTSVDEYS
Procedure, shortened: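 Everted portal vein from male AHA rats (250–500 g). Contraction to senktide (NK-3). Agonist curves were repeated at least twice before exposure to one antagonist concentration per preparation. Concentration-ratio estimated graphically at the half-maximal level. pK_B = log(CR−1) − log(molar antagonist). Mean ± SE of four to eight tissues.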

Structure (SMILES)	pKB [1]	pKB [2]	pKB [3]	pKB [4]	pKB [5]
CCCC[C@H](NC(=O)[C@@H]1CCCN1C(=O)[C@H]1CCCN1C(=O)[C@H](Cc1ccccc1)NC(=O)[C@@H](Cc1ccccc1)NC(=O)[C@H](C)NC(=O)[C@H](CCCN=C(N)N)NC(=O)OC(C)(C)C)C(N)=O	6.4				
CCCC[C@H](NC(=O)[C@@H]1CCCN1C(=O)[C@H]1CCCN1C(=O)[C@H](Cc1ccccc1)NC(=O)[C@@H](Cc1c[nH]c2ccccc12)NC(=O)[C@H](C)NC(=O)[C@H](CCCCN)NC(=O)OC(C)(C)C)C(N)=O		4.8	7.1		
CCCC[C@H](NC(=O)[C@@H]1CCCN1C(=O)[C@H]1CCCN1C(=O)[C@H](Cc1ccccc1)NC(=O)[C@@H](Cc1c[nH]c2ccccc12)NC(=O)[C@H](C)NC(=O)[C@H](CCCN=C(N)N)NC(=O)OC(C)(C)C)C(N)=O	8.2			5.8	< 4.6
CCCC[C@H](NC(=O)[C@@H]1CCCN1C(=O)[C@H]1CCCN1C(=O)[C@H](Cc1ccccc1)NC(=O)[C@H](Cc1ccccc1)NC(=O)[C@H](C)NC(=O)[C@@H](N)CCCN=C(N)N)C(N)=O	< 4.6			< 4.6	< 4.6
CCCC[C@H](NC(=O)[C@@H]1CCCN1C(=O)[C@H]1CCCN1C(=O)[C@H](Cc1ccccc1)NC(=O)[C@H](Cc1c[nH]c2ccccc12)NC(=O)[C@H](C)NC(=O)[C@H](CCCN=C(N)N)NC(=O)OC(C)(C)C)C(N)=O	6.4			< 5	
CCCCCNC(=O)[C@@H]1CCCN1C(=O)[C@H]1CCCN1C(=O)[C@H](Cc1ccccc1)NC(=O)[C@@H](Cc1c[nH]c2ccccc12)NC(=O)[C@H](C)NC(=O)[C@H](CCCN=C(N)N)NC(=O)OC(C)(C)C	7.6			5.8	
CCCC[C@H](NC(=O)[C@H](CC(C)C)NC(=O)[C@@H](Cc1c[nH]c2ccccc12)NC(=O)[C@H](Cc1ccccc1)NC(=O)[C@@H](Cc1c[nH]c2ccccc12)NC(=O)[C@H](C)NC(=O)[C@@H](N)CCCN=C(N)N)C(N)=O	6.2			6	< 4.6
CCCC[C@H](NC(=O)[C@@H]1CCCN1C(=O)[C@H]1CCCN1C(=O)[C@H](Cc1ccccc1)NC(=O)[C@@H](Cc1c[nH]c2ccccc12)NC(=O)[C@H](C)NC(=O)[C@H](CCCN=C(N)N)NC(C)=O)C(N)=O	5.6			4.6	
CCCC[C@H](NC(=O)[C@@H]1CCCN1C(=O)[C@H]1N(C(=O)[C@H](Cc2ccccc2)NC(=O)[C@@H](Cc2c[nH]c3ccccc23)NC(=O)[C@H](C)NC(=O)[C@@H](N)CCCN=C(N)N)CSC1(C)C)C(N)=O		4.7	5.9		
CNC(=O)[C@@H]1CCCN1C(=O)[C@H]1CCCN1C(=O)[C@H](Cc1ccccc1)NC(=O)[C@@H](Cc1c[nH]c2ccccc12)NC(=O)[C@H](C)NC(=O)[C@H](CCCN=C(N)N)NC(=O)OC(C)(C)C	7.5			5.1	
CCCC[C@H](NC(=O)[C@@H]1CCCN1C(=O)CNC(=O)[C@H](Cc1ccccc1)NC(=O)[C@@H](Cc1c[nH]c2ccccc12)NC(=O)[C@H](C)NC(=O)[C@@H](N)CCCN=C(N)N)C(N)=O	< 4.6			4.8	< 4.6
CSCC[C@H](NC(=O)[C@@H]1CCCN1C(=O)[C@H]1CCCN1C(=O)[C@H](Cc1ccccc1)NC(=O)[C@@H](Cc1c[nH]c2ccccc12)NC(=O)[C@H](C)NC(=O)[C@H](CCCN=C(N)N)NC(=O)OC(C)(C)C)C(N)=O	6.2			< 4.5	
CSCC[C@@H](NC(=O)[C@H](CC(C)C)NC(=O)[C@H]1CCCN1C(=O)[C@H](Cc1ccccc1)NC(=O)[C@@H](Cc1c[nH]c2ccccc12)NC(=O)[C@H](C)NC(=O)[C@@H](N)CCCN=C(N)N)C(N)=O	5.7			< 4.6	4.9
CCCC[C@H](NC(=O)[C@@H]1CCCN1C(=O)[C@H]1CCCN1C(=O)[C@H](Cc1ccccc1)NC(=O)[C@@H](Cc1c[nH]c2ccccc12)NC(=O)[C@H](C)NC(=O)[C@H](CCC/N=C(\N)N[N+](=O)[O-])NC(=O)OC(C)(C)C)C(N)=O	8.2			5.5	5.2
CCCC[C@H](NC(=O)[C@@H]1CCCN1C(=O)[C@H]1CCCN1C(=O)[C@H](Cc1ccccc1)NC(=O)[C@@H](Cc1c[nH]c2ccccc12)NC(=O)[C@H](C)NC(=O)[C@@H](N)CCCN=C(N)N)C(N)=O	5.9			4.7	< 4.6
CCCC[C@H](NC(=O)[C@@H]1CCCN1C(=O)[C@H]1CCCN1C(=O)[C@H](Cc1ccccc1)NC(=O)[C@@H](Cc1c[nH]c2ccccc12)NC(=O)[C@H](C)NC(=O)[C@H](N)CCC(=O)OCc1ccccc1)C(N)=O		< 5.5	7.2		
CCCC[C@H](NC(=O)[C@@H]1CCCN1C(=O)[C@H]1CCCN1C(=O)[C@H](Cc1ccccc1)NC(=O)[C@@H](C)NC(=O)[C@H](C)NC(=O)[C@H](CCCN=C(N)N)NC(=O)OC(C)(C)C)C(N)=O	5.6			4.8	
CCCC[C@H](NC(=O)[C@@H]1CCCN1C(=O)[C@H]1CCCN1C(=O)[C@H](Cc1ccccc1)NC(=O)[C@@H](Cc1c[nH]c2ccccc12)NC(=O)[C@H](C)NC(=O)[C@@H](CCCN=C(N)N)NC(=O)OC(C)(C)C)C(N)=O	5.2			5.7	
C[C@H](NC(=O)[C@H](CCCN=C(N)N)NC(=O)OC(C)(C)C)C(=O)N[C@H](Cc1c[nH]c2ccccc12)C(=O)N[C@@H](Cc1ccccc1)C(=O)N1CCC[C@@H]1C(=O)N1CCC[C@H]1C(=O)NCC(N)=O	7			5.3	
CCCC[C@H](NC(=O)[C@H](CC(C)C)NC(=O)[C@@H](Cc1c[nH]c2ccccc12)NC(=O)[C@H](Cc1ccccc1)NC(=O)[C@@H](Cc1c[nH]c2ccccc12)NC(=O)[C@H](C)NC(=O)[C@H](CCCN=C(N)N)NC(=O)OC(C)(C)C)C(N)=O	6.5			6.9	
CCCC[C@H](NC(=O)[C@@H]1CCCN1C(=O)[C@H]1CCCN1C(=O)[C@H](Cc1ccccc1)NC(=O)[C@@H](Cc1c[nH]c2ccccc12)NC(=O)[C@H](C)NC(=O)[C@@H](CCC(=O)OCc1ccccc1)NC(=O)OC(C)(C)C)C(N)=O	7.1			6	
CCCC[C@H](NC(=O)C1CCCN1C(=O)[C@H]1CCCN1C(=O)[C@H](Cc1ccccc1)NC(=O)[C@@H](Cc1c[nH]c2ccccc12)NC(=O)CCCCNC(=O)OC(C)(C)C)C(N)=O (stereo partly specified)			7.6		
CCCC[C@H](NC(=O)[C@@H]1CCCN1C(=O)[C@H]1CCCN1C(=O)[C@H](Cc1ccccc1)NC(=O)[C@@H](Cc1c[nH]c2ccccc12)NC(=O)[C@H](C)NC(=O)[C@H](CCCN=C(N)N)NC(=O)OCc1ccccc1)C(N)=O	7.5			6.7	
CCCC[C@H](NC(=O)[C@@H]1CCCN1C(=O)[C@H]1CCCN1C(=O)[C@H](Cc1ccccc1)NC(=O)[C@H]1CCCN1C(=O)[C@H](C)NC(=O)[C@H](CCCN=C(N)N)NC(=O)OC(C)(C)C)C(N)=O	5.2			4.5	
CCCC[C@H](NC(=O)[C@@H]1CCCN1C(=O)[C@H]1CCCN1C(=O)[C@H](Cc1ccccc1)NC(=O)[C@@H](Cc1c[nH]c2ccccc12)NC(=O)[C@H](C)NC(=O)[C@H](CCC(=O)O)NC(=O)OC(C)(C)C)C(N)=O		< 4.5	6.5		
CCCC[C@H](NC(=O)[C@@H]1CCCN1C(=O)[C@H]1CCCN1C(=O)[C@H](Cc1ccccc1)NC(=O)[C@@H](Cc1c[nH]c2ccccc12)NC(=O)[C@H](C)NC(=O)[C@H](CCC(=O)OCc1ccccc1)NC(=O)OC(C)(C)C)C(N)=O	7.4			6.6	
CCCC[C@H](NC(=O)[C@H](CC(C)C)NC(=O)[C@@H](Cc1c[nH]c2ccccc12)NC(=O)[C@H](Cc1ccccc1)NC(=O)[C@@H](Cc1c[nH]c2ccccc12)NC(=O)[C@H](CCC(N)=O)NC(=O)[C@@H](N)CCCN=C(N)N)C(N)=O	5.7			6.4	
CCCC[C@H](NC(=O)[C@H](CC(C)C)NC(=O)[C@@H](Cc1c[nH]c2ccccc12)NC(=O)[C@H](Cc1ccccc1)NC(=O)[C@@H](Cc1c[nH]c2ccccc12)NC(=O)[C@H](CCC(N)=O)NC(=O)[C@H](CCCN=C(N)N)NC(=O)OC(C)(C)C)C(N)=O	6.5			7.1	

— ChEMBL document CHEMBL1125477, “Highly potent and selective heptapeptide antagonists of the neurokinin NK-2 receptor” (J Med Chem, 1992)
